Measurements taken from ChEMBL document CHEMBL1134489, “Enantioselective syntheses of dopaminergic (R)- and (S)-benzyltetrahydroisoquinolines” (J Med Chem, 2001).

Key:
[1] = target: Sodium-dependent dopamine transporter (Rattus norvegicus, UniProt P23977); experiment: Inhibition of [3H]dopamine uptake in rat striatal synaptosomes; type: subcellular, Brain
In short: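 Synaptosomes from male Wistar rat striatum (sucrose homogenate, 1000g then 15000g pellet) in oxygenated Krebs-Ringer pH 7.6. Preincubated 5 min with 10 µM pargyline, then 5 min with 2 nM final [3H]dopamine. Stopped by ice-cold dilution and filtration. Retained radioactivity counted by liquid scintillation. IC50 from curves with 4-11 concentrations, 4-6 determinations each.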

[2] = target: D(2) dopamine receptor (Rattus norvegicus, UniProt P61169); experiment: Inhibition of [3H]-Raclopride binding to the rat striatal membranes; type: cell membranes, Membrane
D(2) dopamine receptor, sequence (P61169 whole entry): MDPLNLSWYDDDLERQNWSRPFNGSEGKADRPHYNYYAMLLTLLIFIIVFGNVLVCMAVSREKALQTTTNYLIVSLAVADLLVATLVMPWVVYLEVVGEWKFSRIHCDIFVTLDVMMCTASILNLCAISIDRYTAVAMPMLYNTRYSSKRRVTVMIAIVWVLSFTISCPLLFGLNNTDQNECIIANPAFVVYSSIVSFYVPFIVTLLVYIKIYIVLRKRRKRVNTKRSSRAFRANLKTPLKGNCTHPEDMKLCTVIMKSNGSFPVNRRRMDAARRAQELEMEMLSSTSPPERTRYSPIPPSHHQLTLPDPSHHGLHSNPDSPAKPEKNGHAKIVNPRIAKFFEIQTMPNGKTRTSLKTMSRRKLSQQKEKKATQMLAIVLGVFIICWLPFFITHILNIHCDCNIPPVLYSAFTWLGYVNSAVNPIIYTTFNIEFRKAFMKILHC
In short: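 Rat striatum homogenized in 50 mM Tris-HCl pH 7.4, washed four times by centrifugation at 20000g, resuspended in Tris with 120 mM NaCl, 5 mM KCl, 1 mM CaCl2, 1 mM MgCl2, 0.1% ascorbic acid. Membranes (200 µg protein) incubated 1 h at 25 °C with 0.5 nM [3H]raclopride plus drug. Nonspecific binding defined with 50 µM apomorphine. Filtration, scintillation counting. IC50 from 4-11 concentrations, 4-6 determinations each.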

[3] = target: D(1A) dopamine receptor (Rattus norvegicus, UniProt P18901); experiment: Inhibition of [3H]-SCH- 23390 binding to the rat striatal membranes; type: cell membranes, Membrane
D(1A) dopamine receptor, sequence (P18901 whole entry): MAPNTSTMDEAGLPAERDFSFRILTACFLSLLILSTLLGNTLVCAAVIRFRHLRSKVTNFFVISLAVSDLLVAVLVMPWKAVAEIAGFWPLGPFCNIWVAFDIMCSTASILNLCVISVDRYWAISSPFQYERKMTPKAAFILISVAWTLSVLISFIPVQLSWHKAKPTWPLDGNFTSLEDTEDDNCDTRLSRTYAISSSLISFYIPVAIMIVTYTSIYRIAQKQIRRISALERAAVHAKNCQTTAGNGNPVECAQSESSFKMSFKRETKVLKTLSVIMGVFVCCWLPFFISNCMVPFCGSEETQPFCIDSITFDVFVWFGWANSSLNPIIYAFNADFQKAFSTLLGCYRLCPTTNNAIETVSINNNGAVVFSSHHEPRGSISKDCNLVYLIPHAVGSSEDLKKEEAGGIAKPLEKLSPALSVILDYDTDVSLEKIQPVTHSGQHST
In short: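 Striatal membranes washed twice at 20000g, resuspended in Tris with 5 mM MgSO4, 0.5 mM EDTA, 0.02% ascorbic acid, sonicated. Membranes (100 µg protein) incubated 1 h at 25 °C with 0.25 nM [3H]SCH 23390 and test drug. Nonspecific binding defined with 30 µM SK&F 38393. Filtration, then scintillation counting. IC50 from curves of 4-11 concentrations, 4-6 determinations per concentration.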

Sodium-dependent dopamine transporter, sequence (P23977 whole entry): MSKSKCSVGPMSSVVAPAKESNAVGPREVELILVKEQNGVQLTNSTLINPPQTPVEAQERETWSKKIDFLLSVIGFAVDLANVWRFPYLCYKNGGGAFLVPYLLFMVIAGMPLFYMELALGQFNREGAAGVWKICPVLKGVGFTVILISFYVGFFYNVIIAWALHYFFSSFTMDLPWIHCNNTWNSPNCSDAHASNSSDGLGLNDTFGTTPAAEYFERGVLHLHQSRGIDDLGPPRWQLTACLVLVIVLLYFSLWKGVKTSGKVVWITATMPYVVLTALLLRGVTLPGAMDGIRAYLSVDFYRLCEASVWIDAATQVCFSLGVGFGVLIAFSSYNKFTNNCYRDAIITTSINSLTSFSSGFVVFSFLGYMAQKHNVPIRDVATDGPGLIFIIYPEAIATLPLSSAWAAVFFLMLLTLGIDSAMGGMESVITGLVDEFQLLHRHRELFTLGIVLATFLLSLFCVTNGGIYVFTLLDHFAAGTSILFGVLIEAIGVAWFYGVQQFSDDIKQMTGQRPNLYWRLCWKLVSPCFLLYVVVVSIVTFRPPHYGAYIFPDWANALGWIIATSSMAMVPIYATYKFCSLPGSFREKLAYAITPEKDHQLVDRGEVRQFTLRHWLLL

| Compound | IC50 [1] [µM] | IC50 [2] [µM] | IC50 [3] [µM] |
| --- | --- | --- | --- |
| CCCN1CCc2cc(O)c(O)cc2[C@@H]1Cc1ccccc1 | 64.8 | 14.7 | 16.6 |
| CCCN1CCc2cc3c(cc2[C@H]1Cc1ccccc1)OCO3 | 43.6 | > 100 | > 100 |
| CCCN1CCc2cc3c(cc2[C@@H]1Cc1ccccc1)OCO3 | 20.3 | 21.9 | 51.9 |
| CCCN1CCc2cc(O)c(O)cc2[C@H]1Cc1ccccc1 | 91.5 | 61.2 | > 100 |

These reach a lower IC50 [1]. Values come first.

| IC50 [1] [µM] | IC50 [2] [µM] | IC50 [3] [µM] | Compound |
| --- | --- | --- | --- |
| 6.8 | 53.1 | > 100 | c1ccc(C[C@H]2NCCc3cc4c(cc32)OCO4)cc1 |
| 3.6 | 4 | 23.9 | c1ccc(C[C@@H]2NCCc3cc4c(cc32)OCO4)cc1 |
